Test [1] concerns MCF7. As to the kind of experiment: Increase in endogenous ceramide level in human MCF7 cells upto 10 uM after 24 hrs. It counts as functional. The procedure, abridged: (§1)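 MCF7 cells grown in RPMI 1640 with 10% FCS at 37 °C in 5% CO2. Seeded near 50% density and treated 24 h later with compound in ethanol (0.1% final); controls got ethanol alone. Cells washed in cold PBS and extracted. Cer species, Sph and S1P measured by HPLC-MS/MS (C8 column, positive-ion MRM) against internal standards and calibration curves. Results given as pmol/nmol phospholipid phosphate, relative to ethanol controls.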

The test system of test [2] is MCF7. As to the kind of experiment: Increase in endogenous C24:1-ceramide level in human MCF7 cells after 24 hrs. It counts as functional. The procedure, abridged: as §1
Test [3] deals with MCF7. As to the kind of experiment: Increase in endogenous sphingosine level in human MCF7 cells at 10 uM after 5 hrs. The test is classed as functional. The procedure, abridged:
as §1

Test [4] concerns MCF7. As to the kind of experiment: Increase in endogenous sphingosine level in human MCF7 cells after 24 hrs. It counts as functional. The procedure, abridged:
as §1

Test [5] relates to MCF7. As to the kind of experiment: Increase in endogenous C16-ceramide level in human MCF7 cells after 24 hrs. The test is classed as functional. The procedure, abridged: (§2)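 MCF7 cells grown in RPMI 1640 with 10% FCS at 37 °C, 5% CO2. Seeded at ~50% density (1×10^6 cells), treated 24 h later with compounds in ethanol (0.1% final); controls got ethanol only. Cells washed in cold PBS and lipids extracted. Cer species and Sph quantified by HPLC-MS/MS (MRM, positive ion) against internal standards and calibration curves. Values given as pmol/nmol phospholipid and compared with ethanol controls.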

The subject of test [6] is MCF7. As to the kind of experiment: Increase in endogenous C14-ceramide level in human MCF7 cells at 10 uM within 30 mins. It counts as functional. The procedure, abridged:
as §2

Test [7] deals with MCF7. As to the kind of experiment: Induction of endogenous C16-ceramide formation in human MCF7 cells after 10 hrs. The test is classed as functional. The procedure, abridged: as §1
In test [8] the test system is MCF7. As to the kind of experiment: Increase in endogenous sphingosine-1-phosphate level in human MCF7 cells after 5 to 10 hrs. It counts as functional, cell-based. The procedure, abridged:
as §1

In test [9] the test system is MCF7. As to the kind of experiment: Increase in endogenous sphingosine level in human MCF7 cells >5 uM after 24 hrs. It counts as functional, cell-based. The procedure, abridged:
as §1

The test system of test [10] is MCF7. As to the kind of experiment: Increase in endogenous ceramide level in human MCF7 cells at 10 uM after 24 hrs. The test is classed as functional. The procedure, abridged: as §1
Test [11] has as its system MCF7. As to the kind of experiment: Increase in endogenous C14-ceramide level in human MCF7 cells after 24 hrs. The test is classed as functional. The procedure, abridged:
as §2

Test [12] deals with MCF7. As to the kind of experiment: Induction of endogenous C24:1-ceramide formation in human MCF7 cells after 10 hrs. It counts as functional. The procedure, abridged: as §1
Test [13] relates to MCF7. As to the kind of experiment: Induction of endogenous C14-ceramide formation in human MCF7 cells after 10 hrs. The test is classed as functional. The procedure, abridged:
as §1

Active and inactive are the calls of the source. The calls are words filed in the database; no cut-off is given here.

With `C[C@@H](NC(=O)CCCCCCCCCCCCCCC[n+]1ccccc1)[C@@H](O)c1ccccc1.[Br-]`, the Activity is 260% in the test with MCF7 [1]; “Dose-dependent effect” in the test with MCF7 [2]; 300% in the test with MCF7 [3]; “Dose-dependent effect” in the test on MCF7 [4]; “Dose-dependent effect” with MCF7 [5]; 190% in the test on MCF7 [6]. Also, the Activity with MCF7 [7] is 157%; in the test with MCF7 [10], 260%; with MCF7 [11] it was “Dose-dependent effect”; in the test on MCF7 [12], 142%; with MCF7 [13], 310%. Moreover, the result with MCF7 [8] and with MCF7 [9] was Active.

The values above are taken from ChEMBL document CHEMBL1143123, “Novel analogs of D-e-MAPP and B13. Part 2: signature effects on bioactive sphingolipids” (2008).
